Three molecules from ChEMBL document CHEMBL3272249, “Esters of N-tert-butylarterenol. Long-acting new bronchodilators with reduced cardiac effects” (J Med Chem, 1976) can be followed below.

In data set [1] the test system is Canis familiaris. The experiment in a line: Bronchodilator activity in dog assessed as time of inhibition of carbachol or histamine-induced bronchoconstriction at 530 to 1060 mg/kg, it relative to control. The class given is functional, Canis lupus familiaris. As to conditions: dose mg/kg 530-1060; route endotracheal. The procedure, abridged:
(§1)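 Anesthetized dogs with an airway cannula and a nonbreathing valve. Bronchoconstriction was induced by iv carbachol (2–4 μg/kg) or histamine diphosphate (20–50 μg/kg) and read as change in airway pressure by transducer. Each compound was tested against both agonists in different dogs, and the results were combined and averaged. Effect is % inhibition of control constriction, with at least three dogs per dose. Drugs were dissolved fresh in distilled water, diluted in saline and kept on ice.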

Data set [2] has as its system Canis familiaris. The experiment in a line: Bronchodilator activity in dog assessed as degree of inhibition of carbachol or histamine-induced bronchoconstriction at 530 to 1060 mg/kg, it relative to control. Format: functional, Canis lupus familiaris. The note with it: dose mg/kg 530-1060; route endotracheal. Summed up:
(§2)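 Anesthetized dogs, trachea cannulated with a nonbreathing valve. Bronchoconstriction induced by iv carbachol (2–4 μg/kg) or histamine diphosphate (20–50 μg/kg) in separate animals, and airway pressure recorded by transducer. Drug stocks were made fresh in distilled water, diluted in saline and kept on ice. Read-out was percent inhibition of control constriction, averaged over at least three dogs per dose at the higher dose. Carbachol and histamine data were combined.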

Data set [3] concerns Canis familiaris. The data set is described as follows: Cardiotoxicity in spontaneously respiring dog assessed as time of increase in heart rate at 520 to 1040 mg/kg, it relative to control. The class given is toxicity, organism-based, Canis lupus familiaris. Set-up: dose 520-1040 mg/kg, route endotracheal. The note with it: in vivo, inhaled_or_intranasal. Summed up: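 Anesthetized, spontaneously respiring dogs. Heart rate monitored by lead II EKG, with blood pressure taken from the right femoral artery by pressure transducer and recorded on a polygraph. Drug stocks made fresh in distilled water, diluted in physiological saline and kept on ice. Dosing was iv, id or it as listed. The duration of the heart-rate increase was recorded in h, with more than 4 dogs per dose.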

Data set [4] deals with Canis familiaris. The experiment in a line: Bronchodilator activity in dog assessed as time of inhibition of carbachol or histamine-induced bronchoconstriction at 520 to 1040 mg/kg, it relative to control. The class given is functional, Canis lupus familiaris. The note with it: dose mg/kg 520-1040; route endotracheal. The procedure, abridged:
as §1

Data set [5] relates to Canis familiaris. The experiment in a line: Bronchodilator activity in dog assessed as degree of inhibition of carbachol or histamine-induced bronchoconstriction at 25 to 50 mg/kg, iv relative to control. The class given is functional, Canis lupus familiaris. The note with it: dose mg/kg 25-50. The procedure, abridged: as §2
In data set [6] the test system is Canis familiaris. The data set is described as follows: Cardiotoxicity in spontaneously respiring dog assessed as degree of increase in heart rate at 520 to 1040 mg/kg, it relative to control. The class given is toxicity, organism-based, Canis lupus familiaris. Set-up: dose 520-1040 mg/kg, route endotracheal. As to conditions: in vivo, inhaled_or_intranasal. Summed up:
(§3)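 Anesthetized, spontaneously respiring dogs. Heart rate was taken from a lead II EKG, and blood pressure from the right femoral artery by transducer. The increase in heart rate (beats/min) was scored on a graded scale with more than 4 dogs per dose, and its duration was recorded. Drugs were dissolved fresh in distilled water, diluted in physiological saline and kept on ice.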

The subject of data set [7] is Canis familiaris. The data set is described as follows: Bronchodilator activity in dog assessed as degree of inhibition of carbachol or histamine-induced bronchoconstriction at 520 to 1040 mg/kg, it relative to control. Format: functional, Canis lupus familiaris. The note with it: dose mg/kg 520-1040; route endotracheal. Summed up:
as §2

For data set [8], the system named is Canis familiaris. The experiment in a line: Cardiotoxicity in spontaneously respiring dog assessed as degree of increase in heart rate at 25 to 50 mg/kg, iv relative to control. Set-up: dose 25-50 mg/kg, route intravenous. The class given is toxicity, organism-based, Canis lupus familiaris. As to conditions: in vivo. Summed up:
as §3

For data set [9], the system named is Canis familiaris. The experiment in a line: Cardiotoxicity in spontaneously respiring dog assessed as time of increase in heart rate at 25 to 50 mg/kg, iv relative to control. Format: toxicity, organism-based, Canis lupus familiaris. Set-up: dose 25-50 mg/kg, route intravenous. As to conditions: in vivo. The procedure, abridged:
as §3

Data set [10] deals with Canis familiaris. The data set is described as follows: Bronchodilator activity in dog assessed as time of inhibition of carbachol or histamine-induced bronchoconstriction at 25 to 50 mg/kg, iv relative to control. Format: functional, Canis lupus familiaris. As to conditions: dose mg/kg 25-50. The procedure, abridged:
(§4)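 Dog airway model: anesthetized, cannulated via a nonbreathing valve, with airway pressure changes recorded after iv carbachol (2–4 μg/kg) or histamine diphosphate (20–50 μg/kg) challenge, each agonist in different animals. Compounds were given iv, intraduodenally or intratracheally from fresh aqueous stocks diluted in saline. Duration (h) of inhibition of induced bronchoconstriction was followed, and the two agonist datasets were pooled.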

Data set [11] has as its system Canis familiaris. The data set is described as follows: Bronchodilator activity in dog assessed as degree of inhibition of carbachol or histamine-induced bronchoconstriction at 20 to 40 mg/kg, iv relative to control. Format: functional, Canis lupus familiaris. As to conditions: dose mg/kg 20-40. The procedure, abridged:
as §2

Data set [12] relates to Canis familiaris. The data set is described as follows: Bronchodilator activity in dog assessed as time of inhibition of carbachol or histamine-induced bronchoconstriction at 20 to 40 mg/kg, iv relative to control. The class given is functional, Canis lupus familiaris. As to conditions: dose mg/kg 20-40. The procedure, abridged:
as §4

Data set [13] relates to Canis familiaris. The experiment in a line: Bronchodilator activity in dog assessed as degree of inhibition of carbachol or histamine-induced bronchoconstriction at 250 to 1000 mg/kg, it relative to control. The class given is functional, Canis lupus familiaris. As to conditions: dose mg/kg 250-1000; route endotracheal. Summed up: as §2
The subject of data set [14] is Canis familiaris. The experiment in a line: Cardiotoxicity in spontaneously respiring dog assessed as degree of increase in heart rate at 20 to 40 mg/kg, iv relative to control. Format: toxicity, organism-based, Canis lupus familiaris. Set-up: dose 20-40 mg/kg, route intravenous. The note with it: in vivo. Summed up:
as §3

Data set [15] concerns Canis familiaris. The data set is described as follows: Bronchodilator activity in dog assessed as degree of inhibition of carbachol or histamine-induced bronchoconstriction at 160 mg/kg, id relative to control. Format: functional. The note with it: Canis lupus familiaris, route intraduodenal. Summed up:
as §2

Data set [16] relates to Canis familiaris. The data set is described as follows: Cardiotoxicity in spontaneously respiring dog assessed as degree of increase in heart rate at 160 mg/kg, id relative to control. Format: toxicity, organism-based, Canis lupus familiaris. Set-up: dose 160 mg/kg, route intraduodenal. As to conditions: in vivo, other. Summed up: as §3
For data set [17], the system named is Canis familiaris. The data set is described as follows: Cardiotoxicity in spontaneously respiring dog assessed as time of increase in heart rate at 20 to 40 mg/kg, iv relative to control. Format: toxicity, organism-based, Canis lupus familiaris. Also on record: dose 20-40 mg/kg, route intravenous. The note with it: in vivo. Summed up:
as §3

Data set [18] relates to Canis familiaris. The experiment in a line: Cardiotoxicity in spontaneously respiring dog assessed as degree of increase in heart rate at 250 to 1000 mg/kg, it relative to control. The class given is toxicity, organism-based, Canis lupus familiaris. Also on record: dose 250-1000 mg/kg, route endotracheal. The note with it: in vivo, inhaled_or_intranasal. The procedure, abridged: as §3

Data set [19] deals with Canis familiaris. The data set is described as follows: Bronchodilator activity in dog assessed as time of inhibition of carbachol or histamine-induced bronchoconstriction at 160 mg/kg, id relative to control. Format: functional, Canis lupus familiaris. As to conditions: route intraduodenal. The procedure, abridged:
as §4

Data set [20] has as its system Canis familiaris. The experiment in a line: Bronchodilator activity in dog assessed as time of inhibition of carbachol or histamine-induced bronchoconstriction at 250 to 1000 mg/kg, it relative to control. Format: functional, Canis lupus familiaris. The note with it: dose mg/kg 250-1000; route endotracheal. The procedure, abridged: as §4
Data set [21] deals with Canis familiaris. The data set is described as follows: Cardiotoxicity in spontaneously respiring dog assessed as time of increase in heart rate at 250 to 1000 mg/kg, it relative to control. Format: toxicity, organism-based, Canis lupus familiaris. Set-up: dose 250-1000 mg/kg, route endotracheal. The note with it: in vivo, inhaled_or_intranasal. The procedure, abridged: as §3

The test system of data set [22] is Canis familiaris. The experiment in a line: Cardiotoxicity in spontaneously respiring dog assessed as time of increase in heart rate at 160 mg/kg, id relative to control. The class given is toxicity, organism-based, Canis lupus familiaris. Set-up: dose 160 mg/kg, route intraduodenal. As to conditions: in vivo, other. The procedure, abridged:
as §3

With `Cc1ccc(CC(=O)Oc2ccc([C@@H](O)CNC(C)(C)C)cc2OC(=O)Cc2ccc(C)cc2)cc1.Cl`, the Time in data set [1] turned out to be 2 h. Also, in [2], the “inhibition (INH)” value was 40%.
`CC(=O)Oc1cc([C@@H](O)CNC(C)(C)C)ccc1OC(=O)c1ccc(C)cc1.CS(=O)(=O)O`: the Time in data set [3] is less than 1 h; in data set [4], more than 1 h; in [9], less than 0.5 h; in data set [10], less than 1 h. For the same molecule, the “inhibition (INH)” value in data set [5] and in [7] was more than 70% in each case. For the same molecule, the Activity in [6] amounted to 5%; in data set [8] it was 40%.
In general, inhibition in vivo refers to the share of the control response that was lost under treatment. Consider `COc1ccc(C(=O)Oc2ccc([C@@H](O)CNC(C)(C)C)cc2OC(C)=O)cc1.CS(=O)(=O)O`, for which the “inhibition (INH)” value in data set [11] and in data set [13] was more than 70% in each case. The Time in [12] was more than 4 h; in [17], 2 h; in data set [19], more than 5 h; in data set [20], more than 6 h; in [21] it was less than 1 h; in data set [22] it was less than 3 h. For the same molecule, the Activity in data set [14] stood at 20%; in data set [16] it was 20%; in data set [18], 5%. The inhibition in vivo at 160 mg/kg in [15] is more than 70%.
